pIC50: −log10 of the molar value.
Assays:
ABHD12 [1] = target: T1, ABHD12 (Mus musculus, UniProt Q99LR1); assay: Ex vivo gel-based competitive ABPP; type: in vivo
T1 sequence (Q99LR1 1-398): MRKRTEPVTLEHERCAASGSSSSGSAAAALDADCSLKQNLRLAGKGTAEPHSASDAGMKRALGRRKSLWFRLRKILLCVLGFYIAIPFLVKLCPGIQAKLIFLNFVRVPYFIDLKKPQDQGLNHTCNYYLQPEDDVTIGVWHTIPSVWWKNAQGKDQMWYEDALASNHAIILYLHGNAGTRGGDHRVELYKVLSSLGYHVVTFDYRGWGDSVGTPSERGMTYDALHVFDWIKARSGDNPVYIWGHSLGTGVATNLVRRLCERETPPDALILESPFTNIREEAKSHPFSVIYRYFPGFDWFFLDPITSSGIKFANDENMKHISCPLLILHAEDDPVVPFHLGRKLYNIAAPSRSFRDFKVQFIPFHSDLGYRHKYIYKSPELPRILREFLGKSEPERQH

ABHD12 [2] = target: T2, ABHD12 (Homo sapiens, UniProt Q8N2K0); assay: In situ treatment of THP-1 cells, competitive gel-based ABPP with JJH350 probe; type: cell-based; conditions: 1 μM, 4 h in situ
T2 sequence (Q8N2K0 1-398): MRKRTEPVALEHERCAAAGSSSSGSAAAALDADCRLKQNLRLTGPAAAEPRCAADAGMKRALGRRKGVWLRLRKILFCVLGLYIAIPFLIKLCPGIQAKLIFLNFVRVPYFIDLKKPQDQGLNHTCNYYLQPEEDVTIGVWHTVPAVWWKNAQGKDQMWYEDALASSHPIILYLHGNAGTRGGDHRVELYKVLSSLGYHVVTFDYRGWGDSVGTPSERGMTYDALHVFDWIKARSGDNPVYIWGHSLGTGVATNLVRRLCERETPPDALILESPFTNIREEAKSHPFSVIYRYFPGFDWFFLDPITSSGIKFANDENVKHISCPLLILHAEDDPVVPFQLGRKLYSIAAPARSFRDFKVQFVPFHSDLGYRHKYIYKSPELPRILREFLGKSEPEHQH
How it was run: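 Whole THP-1 cells exposed to test compound or DMSO for 4 h at 37 °C, 5% CO₂, then washed twice with ice-cold DPBS. Proteome (1 mg/mL) labelled with JJH350 (2 μM final, 45 min, 37 °C), clicked by CuAAC and resolved on gel. ABHD12 band intensity is expressed relative to the control-treated sample, set to 100%.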

serine hydrolases = assay: ABPP of brain serine hydrolase activities from treated mice; type: in vivo, mouse; conditions: gel- and MS-based ABPP, more than 65 other serine hydrolases quantified
How it was run: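 Mice dosed i.p. with test compound (30 mg/kg) or vehicle and killed after 4 h (isoflurane, then cervical dislocation). Brain membrane serine hydrolase activities quantified by MS-based ABPP. Each protein's value is the mean of median peptide ratios (treated vs vehicle) ± SEM, from n = 4 or 3 independent samples per compound.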

ABHD12 [3] = target: T2, ABHD12; assay: ABPP-SILAC; type: cell-based; conditions: 1 μM, 4 h, THP-1 cells
How it was run: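 Heavy- or light-labelled THP-1 cells (30 million) differentiated with PMA (150 ng/mL final) for 24 h, washed, then kept a further 24 h in fresh SILAC medium. Light cells treated with test compound and heavy cells with DMSO, 4 h at 37 °C. Sonicated whole-cell proteomes (2 mg/mL) labelled separately with FP-biotin 1 μM, 30 min, room temperature, then combined for quantitative MS.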

C57BL/6 mice = assay: Targeted LC-MS of brain lipid content of treated mice; type: in vivo, mouse
How it was run: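 Mice received test compound or vehicle i.p. (single doses, 24 h; or 30 mg/kg time course), orally (24 h), or 30 mg/kg daily p.o. for four weeks (8-month-old mice). Brains harvested after isoflurane and cervical dislocation; lipids measured by targeted LC-MS. ABHD12(+/+) and (−/−) brains serve as reference; chronic data given as mean ± SEM.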

ABHD12 [4] = target: T2, ABHD12; type: cell-based
How it was run: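 THP-1 cells (6 million in 10 mL) given test compound (1–1000 nM) or DMSO for 4 h at 37 °C, 5% CO₂, then washed twice in ice-cold DPBS. Membrane proteome incubated with 17:1 lyso-PS (100 μM final), 20 min, 37 °C. Readout is the LC-MS 17:1 FFA/15:0 FFA ratio minus the JJH350 (10 μM)-treated membrane background. IC50 fitted as log(inhibitor) vs normalized response.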

ABHD12 [5] = target: T1, ABHD12; assay: Lyso-PS hydrolysis assay with membrane lysates of ABHD12-transfected cells; type: biochemical
How it was run: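 Membrane lysate of ABHD12-transfected cells in DPBS incubated with 17:1 lyso-PS (100 μM final) for 20 min at 37 °C. Quenched in 2:1 CHCl₃/MeOH with 15:0 FFA internal standard. Activity is the LC-MS 17:1 FFA/15:0 FFA peak-area ratio minus mock-transfected membrane activity. IC50 fitted as log(inhibitor) vs normalized response.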

mice = assay: Two-week daily dosing, overt signs of toxicity; type: in vivo, mouse; conditions: adult mice, 30 mg/kg daily, p.o., two weeks
[6] = test system: mouse brain serine hydrolases; type: biochemical; conditions: gel-based ABPP 0.1 or 2 μM; MS-based ABPP 1 μM
[7] = target: T3, mouse brain serine hydrolases (Mus musculus, UniProt Q9QXM0); type: biochemical; conditions: MS-ABPP, mouse brain membrane proteome, 1 μM
T3 sequence (Q9QXM0 1-425): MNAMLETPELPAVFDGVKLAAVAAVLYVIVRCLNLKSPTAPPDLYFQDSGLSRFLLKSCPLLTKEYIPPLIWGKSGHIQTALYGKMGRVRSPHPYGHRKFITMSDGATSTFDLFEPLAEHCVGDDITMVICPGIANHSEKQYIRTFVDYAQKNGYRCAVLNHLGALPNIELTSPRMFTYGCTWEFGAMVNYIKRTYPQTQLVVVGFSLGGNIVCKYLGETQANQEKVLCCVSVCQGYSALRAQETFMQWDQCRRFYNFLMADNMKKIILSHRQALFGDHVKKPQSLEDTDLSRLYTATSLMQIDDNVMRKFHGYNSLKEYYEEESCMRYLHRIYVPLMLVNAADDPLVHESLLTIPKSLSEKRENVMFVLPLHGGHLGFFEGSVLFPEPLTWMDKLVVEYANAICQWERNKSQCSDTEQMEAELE

With `FC(F)(F)Oc1ccc(Oc2ccnc(N3CCC(NC(=S)Nc4cccnc4)CC3)c2Cl)c(Cl)c1` [DO264, N-3-pyridyl-N’-(1-[3-chloro-4-{2-chloro-4-(trifluoromethoxy)phenoxy}pyridine-2-yl]piperidin-4-yl)thiourea] the “brain ABHD12 activity at 48 h post-dosing” value (ABHD12 [1]; 30 mg/kg, i.p.) was “partial recovery”, the “time post-treatment over which inhibition of brain ABHD12 activity was observed” value (ABHD12 [1]; 30 mg/kg, i.p.) was 4 to 24 h and the “brain ABHD12 activity, ex vivo analysis with JJH350 probe” value (ABHD12 [1]; C57BL/6 mice, 30 and 60 mg/kg, i.p. (4 h or 24 h) or p.o. (4 h)) was “complete inhibition”. The “inhibition of ABHD12 in peripheral tissues of mice” value (ABHD12 [1]; i.p., 30 mg/kg, 4 h, FP-Rh and JJH350 probes) was “selectively inhibited”, the “ABHD12 activity in THP-1 cells by competitive gel-based ABPP (in words)” value (ABHD12 [2]) was “complete blockade” and the “selectivity for ABHD12 in vivo” value (serine hydrolases) was “excellent selectivity”. The ABHD12 activity blocked (ABHD12 [3]) was > 95%, the “time post-dosing at which brain lyso-PS changes were maximal” value (C57BL/6 mice; 30 mg/kg, i.p., detectable by 4 h) was 24 h and the “brain 20:4 lyso-PI” value (C57BL/6 mice; 30 mg/kg, p.o., 24 h) was “increase”. The “brain lyso-PS and 20:4 PS after chronic treatment” value (C57BL/6 mice; 8-month-old mice, 30 mg/kg daily, p.o., four weeks) was “Substantial elevations”, the “brain lyso-PS species and select 20:4 PS species” value (C57BL/6 mice; DO264 1-60 mg/kg, (S)-DO271 60 mg/kg, i.p., 24 h) was “dose-dependently increased” and the “brain 2-AG” value (C57BL/6 mice; brain tissue of treated mice) was “did not show changes”. The “dose at which maximal lyso-PS and 20:4 PS elevations were observed” value (C57BL/6 mice; i.p., 24 h) was 30 mg/kg, the pIC50 (ABHD12 [4]) was 7.59 and the “time dependence of ABHD12 inhibition” value (ABHD12 [5]; 30-45 min or no preincubation, ABHD12-transfected HEK293T lysate 0.2 mg/mL) was “did not show time-dependent inhibition”. For the same compound, the “ABHD12 activity after dilution of inhibitor-treated lysates” value (ABHD12 [5]; ABHD12-transfected HEK293T lysates, preincubated 20 min, diluted five-fold) was “recovery of ABHD12 activity”, the “overt signs of toxicity, such as weight loss or behavioral distress” value (mice) was “neither compound produced overt signs of toxicity” and the “selectivity for ABHD12 over other mouse brain serine hydrolases” value [6] was “excellent selectivity”. The “inhibition of mouse ABHD2 in vitro” value [7] was “did not inhibit”.
